Square brackets hold non-standard residues; d marks the D form. Ends that are not written are not given here. * marks the point of attachment. MethylRed = CN(C)c1ccc(/N=N/c2ccccc2C(=O)*)cc1; Dnp = O=[N+]([O-])c1ccc(*)c([N+](=O)[O-])c1; AFC = O=c1cc(C(F)(F)F)c2ccc(N*)cc2o1; Mca = COc1ccc2c(CC(=O)*)cc(=O)oc2c1; Ahx = NCCCCCC(=O)O
Key:
[1] = system: caspase-3; assay: Screen of time-dependent fluorescence activation with caspase-3; assay type: biochemical, human; details: caspase-3 15 nM; for Activation with caspase-3 in preliminary screen (in words): substrate 2.5, 5 and 10 μM, 0-40 min, n = 3 (Fig. S1)
[2] = target: T1, recombinant human caspase-7 (Homo sapiens, UniProt P55210); assay: Kinetic assay; assay type: biochemical; details: caspase-7 15 nM; pH 7.5 caspase buffer; n = 3
T1 sequence (P55210 24-198 limits assumed): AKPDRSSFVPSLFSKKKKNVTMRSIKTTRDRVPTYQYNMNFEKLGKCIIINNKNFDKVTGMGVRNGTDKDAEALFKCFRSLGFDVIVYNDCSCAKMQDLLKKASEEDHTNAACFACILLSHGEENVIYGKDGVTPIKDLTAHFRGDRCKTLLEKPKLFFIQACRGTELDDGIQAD
T1 sequence (P55210 207-303 limits assumed): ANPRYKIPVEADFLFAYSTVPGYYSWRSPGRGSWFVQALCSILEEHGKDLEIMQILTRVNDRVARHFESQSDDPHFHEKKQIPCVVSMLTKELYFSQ
Outline: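 Human recombinant enzyme was incubated with internally quenched FRET substrates, FAM-Ahx-Asp-Glu-X2-Asp-X1′-(Ahx)-Lys(MR)-NH2. X2 was Val or Pro; X1′ was Gly, Ala, Ser or absent. The donor was 5(6)-carboxyfluorescein (Ex/Em 492/517 nm) and the quencher methyl red. Cleavage between Asp and X1′ relieves quenching. KM and kcat were determined for each substrate, and catalytic efficiency taken as kcat/KM.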

[3] = target: T2, human recombinant caspase-3 (human) (UniProt P42574)
T2 sequence: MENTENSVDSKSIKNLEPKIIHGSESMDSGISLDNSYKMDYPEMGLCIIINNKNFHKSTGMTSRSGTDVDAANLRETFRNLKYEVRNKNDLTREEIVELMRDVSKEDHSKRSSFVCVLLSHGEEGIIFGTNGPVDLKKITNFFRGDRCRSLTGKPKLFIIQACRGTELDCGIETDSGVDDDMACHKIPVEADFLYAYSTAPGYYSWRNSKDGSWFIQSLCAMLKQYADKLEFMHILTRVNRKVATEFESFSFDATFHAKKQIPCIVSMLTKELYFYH

[4] = target: T3, human recombinant caspase-7 (human) (UniProt P55210)
T3 sequence: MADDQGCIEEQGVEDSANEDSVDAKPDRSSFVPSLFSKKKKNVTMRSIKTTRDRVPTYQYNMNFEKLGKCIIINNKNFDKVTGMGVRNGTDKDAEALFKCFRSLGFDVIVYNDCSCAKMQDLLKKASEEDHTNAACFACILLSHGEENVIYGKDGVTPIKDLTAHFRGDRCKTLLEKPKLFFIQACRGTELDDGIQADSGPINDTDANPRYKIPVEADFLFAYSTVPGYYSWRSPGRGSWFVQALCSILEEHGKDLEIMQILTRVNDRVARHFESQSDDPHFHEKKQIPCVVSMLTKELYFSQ

Substrate 2: FRET substrate of the template; X2 Pro, X1′ Ala, no spacer ({5(6)‑carboxyfluorescein-Ahx}-DEPDAK(MethylRed)-NH2)
Activation with caspase-3 in preliminary screen (in words) [1]: reduced activation

Substrate 1: FRET substrate FAM-Ahx-Asp-Glu-X2-Asp-X1′-spacer-Lys(MR)-NH2; X2 Val, X1′ Gly, no spacer ({5(6)‑carboxyfluorescein-Ahx}-DEVDGK(MethylRed)-NH2)
Caspase-7 k cat/K M (catalytic efficiency) [2]: 8.6 μM^–1 min^–1

Substrate 3: FRET substrate of the template; X2 Pro, X1′ Ser, no spacer ({5(6)‑carboxyfluorescein-Ahx}-DEPDSK(MethylRed)-NH2)
Activation with caspase-3 in preliminary screen (in words) [1]: reduced activation

Substrate 5: FRET substrate of the template; X2 Pro, no X1′, spacer Ahx ({5(6)‑carboxyfluorescein-Ahx}-DEPD[Ahx]K(MethylRed)-NH2)
Caspase-7 k cat/K M (catalytic efficiency) [2]: 3.5 μM^–1 min^–1

Ac-Asp-Glu-Val-Asp-AFC [reference compound]
Caspase-7 k cat/K M (catalytic efficiency) [2]: 1.1 μM^–1 min^–1

Substrate 9: FRET substrate of the template; X2 Val, X1′ Ala, spacer Ahx ({5(6)‑carboxyfluorescein-Ahx}-DEVDA[Ahx]K(MethylRed)-NH2)
Caspase-7 k cat/K M (catalytic efficiency) [2]: 3.2 μM^–1 min^–1
Fold higher increase in fluorescence than Ac-Asp-Glu-Val-Asp-AFC (AFC) ([1]; all substrates at 20 μM, n = 3 (Fig. S2)): 3 fold

Substrate 7: FRET substrate of the template; X2 Val, X1′ Gly, spacer Ahx ({5(6)‑carboxyfluorescein-Ahx}-DEVDG[Ahx]K(MethylRed)-NH2)
Caspase-7 k cat/K M (catalytic efficiency) [2]: 3.9 μM^–1 min^–1

Substrate 8: FRET substrate of the template; X2 Pro, X1′ Ala, spacer Ahx ({5(6)‑carboxyfluorescein-Ahx}-DEPDA[Ahx]K(MethylRed)-NH2)
Caspase-7 k cat/K M (catalytic efficiency) [2]: 0.14 μM^–1 min^–1
Activation with caspase-3 in preliminary screen (in words) [1]: activity was restored

Substrate 6: FRET substrate of the template; X2 Pro, X1′ Gly, spacer Ahx ({5(6)‑carboxyfluorescein-Ahx}-DEPDG[Ahx]K(MethylRed)-NH2)
Caspase-7 k cat/K M (catalytic efficiency) [2]: 8.4 μM^–1 min^–1

MCA-Asp-Glu-Val-Asp-Ala-Pro-Lys-DNP [reference compound]
Caspase-7 k cat/K M (catalytic efficiency) [2]: 0.4 μM^–1 min^–1

Substrate 11: FRET substrate of the template; X2 Val, X1′ Ser, spacer Ahx ({5(6)‑carboxyfluorescein-Ahx}-DEVDS[Ahx]K(MethylRed)-NH2)
Caspase-7 k cat/K M (catalytic efficiency) [2]: 2.4 μM^–1 min^–1

Substrate 10: FRET substrate of the template; X2 Pro, X1′ Ser, spacer Ahx ({5(6)‑carboxyfluorescein-Ahx}-DEPDS[Ahx]K(MethylRed)-NH2)
Caspase-7 k cat/K M (catalytic efficiency) [2]: 0.5 μM^–1 min^–1
Activation with caspase-3 in preliminary screen (in words) [1]: activity was restored

Substrate 4: FRET substrate of the template; X2 Val, no X1′, spacer Ahx ({5(6)‑carboxyfluorescein-Ahx}-DEVD[Ahx]K(MethylRed)-NH2)
Caspase-7 k cat/K M (catalytic efficiency) [2]: 3.4 μM^–1 min^–1

Mca-DEVDAPK(Dnp) [MCA-Asp-Glu-Val-Asp-Ala-Pro-Lys-DNP]
K M (μM) of cleavage of the fluorogenic substrate by caspase-3 [3]: 13.5 µM
K M (μM) of cleavage of the fluorogenic substrate by caspase-7 [4]: 15.1 µM

Ac-DEVD-{AFC} [Ac-Asp-Glu-Val-Asp-AFC]
K M (μM) of cleavage of the fluorogenic substrate by caspase-3 [3]: 9.8 µM
K M (μM) of cleavage of the fluorogenic substrate by caspase-7 [4]: 10.8 µM

From paper PMC4763880 (Molecular Biosystems, 2016)
